Results: ChEMBL document CHEMBL1144917, “Synthetic, nondegradable diadenosine polyphosphates and diinosine polyphosphates: their effects on insulin-secreting cells and cultured vascular smooth muscle cells” (J Med Chem, 2003)

Assays:
[1] = test system: INS1; experiment: Percent of compound radioactivity ([3H]-Ap4A Degradation), determined in the incubation medium of INS-1 cell membranes; format: functional, cell-based; parameters: concentration or dose not given beside the values
In short: (§1)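 Membranes from half-confluent INS-1 cells incubated 10 min at 37 °C in KRH buffer with 5.6 mM glucose, 0.31 μM [3H]Ap4A, with or without 30 μM unlabeled nucleotide. Medium aliquot mixed with unlabeled standards, TLC on silica gel in dioxane/conc. ammonia/water (6:1:4) for 2 h. UV-located spots cut out and scintillation counted. Reported as percent of radioactivity per species; mean ± SE of two experiments.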

[2] = test system: INS1; experiment: Percent of compound radioactivity ([3H]-Ap4A Degradation), in presence of added Ap(s)pCH2pp(s)A, in the incubation medium of INS-1 cell membranes; format: functional, cell-based; in short: as §1
[3] = test system: INS1; experiment: Percent of compound radioactivity ([3H]-Ap4A Degradation), in presence of added Ap(s)pCHClpp(s)A, in the incubation medium of INS-1 cell membranes; format: functional, cell-based; in short: as §1
[4] = test system: INS1; experiment: Percent of compound radioactivity ([3H]-Ap4A Degradation), in presence of added Ap4A, in the incubation medium of INS-1 cell membranes; format: functional, cell-based; parameters: concentration or dose not given beside the values; in short: as §1
[5] = organism: Rattus norvegicus; experiment: Percent of compound radioactivity ([3H]-Ap4A Degradation) in heparinized rat plasma (saline); format: functional
In short: (§2)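 Heparinized rat plasma (40 μL) incubated 15 min with 10 nM [3H]Ap4A plus 3 μL saline or 3 μL of a 1 mM analogue solution. Products resolved by TLC on silica gel in dioxane/conc. ammonia/water (6:1:4) alongside unlabeled standards, and spots scintillation counted. Reported as percent of radioactivity per species; mean ± SE of two experiments.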

[6] = organism: Rattus norvegicus; experiment: Percent of compound radioactivity ([3H]-Ap4A Degradation), in presence of added Ap(s)pCH2pp(s)A, in heparinized rat plasma; format: functional; parameters: concentration or dose not given beside the values; in short: as §2
[7] = organism: Rattus norvegicus; experiment: Percent of compound radioactivity ([3H]-Ap4A Degradation), in presence of added Ap(s)pCHClpp(s)A, in heparinized rat plasma; format: functional; parameters: concentration or dose not given beside the values; in short: as §2

SMILES	Radioactivity [1] [%]	Radioactivity [2] [%]	Radioactivity [3] [%]	Radioactivity [4] [%]	Radioactivity [5] [%]	Radioactivity [6] [%]	Radioactivity [7] [%]
Nc1ncnc2c1ncn2[C@@H]1O[C@H](CO)[C@@H](O)[C@H]1O	22.4	19.4	14.3	15.1	< 1	< 1	< 1
Nc1ncnc2c1ncn2[C@@H]1O[C@H](COP(=O)(O)O)[C@@H](O)[C@H]1O	5.3			0.8	2.4	1.98	2.31
Nc1ncnc2c1ncn2[C@@H]1O[C@H](COP(=O)(O)OP(=O)(O)OP(=O)(O)OP(=O)(O)OC[C@H]2O[C@@H](n3cnc4c(N)ncnc43)[C@H](O)[C@@H]2O)[C@@H](O)[C@H]1O	52.4	54.9	61.3	70	21.5	31.6	26.5
Nc1ncnc2c1ncn2[C@@H]1O[C@H](COP(=O)(O)OP(=O)(O)OP(=O)(O)O)[C@@H](O)[C@H]1O	8.4	8.2		4	42.1	37.6	40.5
Nc1ncnc2c1ncn2[C@@H]1O[C@H](COP(=O)(O)OP(=O)(O)O)[C@@H](O)[C@H]1O	11.3	9.3	8.8	7.8	22.3	27.4	30.6
